Assay results from ChEMBL document CHEMBL1150419, “Structure-activity relationships of a peptide inhibitor of the human FcRn:human IgG interaction” (Bioorg Med Chem, 2008).
Square brackets hold non-standard residues; d marks the D form. Peptide text beside a SMILES is read from it. βAla = NCCC(=O)O

Assays:
[1] = biological target: T1, IgG receptor FcRn large subunit p51 (Homo sapiens, UniProt P55899); test: Binding affinity to human FcRn at pH 6 by surface plasmon resonance assay
In short: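 Soluble human FcRn coupled to the dextran surface of a CM5 chip; peptide dilutions flowed over the chip. The equilibrium response at each dilution was plotted against concentration and fitted to a steady-state affinity model to give Kd.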

[2] = biological target: T1, IgG receptor FcRn large subunit p51; test: Inhibition of human IgG binding to soluble human FcRn by ELISA
In short: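 Biotinylated soluble human FcRn immobilized on neutravidin plates, incubated with hIgG (3 nM, constant) and peptide at varying concentrations for 2 h at 37 °C. After washing, bound hIgG detected with peroxidase-conjugated hIgG-specific Fab fragments.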

T1 sequence (P55899 whole entry): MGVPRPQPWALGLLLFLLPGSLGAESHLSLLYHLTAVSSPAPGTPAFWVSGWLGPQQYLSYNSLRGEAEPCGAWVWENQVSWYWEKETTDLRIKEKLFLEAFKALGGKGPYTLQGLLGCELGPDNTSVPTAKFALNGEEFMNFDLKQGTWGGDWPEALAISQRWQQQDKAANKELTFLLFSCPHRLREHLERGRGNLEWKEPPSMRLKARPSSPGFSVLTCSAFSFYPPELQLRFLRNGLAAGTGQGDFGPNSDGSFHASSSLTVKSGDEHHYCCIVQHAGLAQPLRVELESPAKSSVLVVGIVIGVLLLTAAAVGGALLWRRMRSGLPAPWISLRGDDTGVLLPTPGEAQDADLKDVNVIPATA

Kd [1] [µM] | IC50 [2] [µM] | Compound
0.031 | 0.57 | CC(C)C[C@@H](C(=O)N[C@@H](Cc1ccc(O)cc1)C(=O)N1CCC[C@H]1C(=O)N[C@@H](CS)C(=O)O)N(C)C(=O)CN(C)C(=O)CNC(=O)[C@H](Cc1ccccc1)NC(=O)[C@H](Cc1cnc[nH]1)NC(=O)CNC(=O)[C@@H](NC(=O)[C@@H](NC(=O)[C@H](Cc1ccccc1)NC(=O)[C@@H](N)CCCNC(=N)N)C(C)(C)S)[C@@H](C)O
0.28 | 2.3 | CC(C)C[C@H](NC(=O)CN1CC[C@@H](NC(=O)[C@H](Cc2ccccc2)NC(=O)[C@H](Cc2cnc[nH]2)NC(=O)CNC(=O)[C@@H](NC(=O)[C@@H](NC(=O)[C@H](Cc2ccccc2)NC(=O)[C@@H](N)CCCN=C(N)N)C(C)(C)S)[C@@H](C)O)C1=O)C(=O)N[C@@H](Cc1ccc(O)cc1)C(=O)N1CCC[C@H]1C(=O)N[C@@H](CS)C(=O)O
0.103 | 0.64 | CC(C)C[C@H](NC(=O)CN1CCCC[C@@H](NC(=O)[C@H](Cc2ccccc2)NC(=O)[C@H](Cc2cnc[nH]2)NC(=O)CNC(=O)[C@@H](NC(=O)[C@H](NC(=O)[C@H](Cc2ccccc2)NC(=O)[C@@H](N)CCCNC(=N)N)C(C)(C)S)[C@@H](C)O)C1=O)C(=O)N[C@@H](Cc1ccc(O)cc1)C(=O)N1CCC[C@H]1C(=O)N[C@@H](CS)C(=O)O
0.086 | 1.6 | CC(C)C[C@@H](C(=O)N[C@@H](Cc1ccc(O)cc1)C(=O)N1CCC[C@H]1C(=O)N[C@@H](CS)C(=O)N[C@@H](CC(N)=O)C(=O)NCC(=O)N1CCC[C@H]1C(=O)O)N(C)C(=O)CNC(=O)CNC(=O)[C@H](Cc1ccccc1)NC(=O)[C@H](Cc1cnc[nH]1)NC(=O)CNC(=O)[C@@H](NC(=O)[C@@H](NC(=O)[C@H](Cc1ccccc1)NC(=O)[C@H](CCCN=C(N)N)NC(=O)[C@@H](N)CCC(N)=O)C(C)(C)S)[C@@H](C)O
0.2 | 1 | Cc1ccccc1C[C@H](NC(=O)[C@H](Cc1cnc[nH]1)NC(=O)CNC(=O)[C@@H](NC(=O)[C@@H](NC(=O)[C@H](Cc1ccccc1)NC(=O)[C@H](CCCNC(=N)N)NC(=O)[C@@H](N)CCC(N)=O)C(C)(C)S)[C@@H](C)O)C(=O)NCC(=O)NCC(=O)N[C@@H](CC(C)C)C(=O)N[C@@H](Cc1ccc(O)cc1)C(=O)N1CCC[C@H]1C(=O)N[C@@H](CS)C(=O)N[C@@H](CC(N)=O)C(=O)NCC(=O)N1CCC[C@H]1C(=O)O

The remaining lines, values behind:

Compound | Kd [1] [µM] | IC50 [2] [µM]
CC(C)C[C@H](NC(=O)CNC(=O)CNC(=O)[C@H](Cc1ccccc1)NC(=O)[C@H](Cc1cnc[nH]1)NC(=O)CNC(=O)[C@@H](NC(=O)[C@@H](NC(=O)[C@H](Cc1ccccc1)NC(=O)[C@H](CCCNC(=N)N)NC(=O)[C@@H](N)CCC(N)=O)C(C)(C)S)[C@@H](C)O)C(=O)N[C@@H](Cc1cccnc1)C(=O)N1CCC[C@H]1C(=O)N[C@@H](CS)C(=O)N[C@@H](CC(N)=O)C(=O)NCC(=O)N1CCC[C@H]1C(=O)O | 34 | 92
CC(C)C[C@H](NC(=O)[C@@H](CCCN=C(N)N)NC(=O)CNC(=O)[C@H](Cc1ccccc1)NC(=O)[C@H](Cc1cnc[nH]1)NC(=O)CNC(=O)[C@@H](NC(=O)[C@@H](NC(=O)[C@H](Cc1ccccc1)NC(=O)[C@H](CCCN=C(N)N)NC(=O)[C@@H](N)CCC(N)=O)C(C)(C)S)[C@@H](C)O)C(=O)N[C@@H](Cc1ccc(O)cc1)C(=O)N1CCC[C@H]1C(=O)N[C@@H](CS)C(=O)N[C@@H](CC(N)=O)C(=O)NCC(=O)N1CCC[C@H]1C(=O)O | 0.83 | 8.1
CC(C)C[C@H](NC(=O)CNC(=O)CNC(=O)[C@H](Cc1ccccc1)NC(=O)[C@H](Cc1cnc[nH]1)NC(=O)CCNC(=O)[C@@H](NC(=O)[C@H](CS)NC(=O)[C@H](Cc1ccccc1)NC(=O)[C@H](CCCNC(=N)N)NC(=O)[C@@H](N)CCC(N)=O)[C@@H](C)O)C(=O)N[C@@H](Cc1ccc(O)cc1)C(=O)N1CCC[C@H]1C(=O)N[C@@H](CS)C(=O)N[C@@H](CC(N)=O)C(=O)NCC(=O)N1CCC[C@H]1C(=O)O (H-QRFCT[βAla]HFGGLYPCNGP-OH) | > 250 | > 125
CC(C)C[C@H](NC(=O)CNC(=O)CNC(=O)[C@H](Cc1ccccc1)NC(=O)[C@H](Cc1cnc[nH]1)NC(=O)CNC(=O)[C@@H](NC(=O)[C@@H](NC(=O)[C@H](Cc1ccccc1)NC(=O)[C@H](CCCNC(=N)N)NC(=O)[C@@H](N)CCC(N)=O)C(C)(C)S)[C@@H](C)O)C(=O)N[C@@H](Cc1ccc(O)cc1[N+](=O)[O-])C(=O)N1CCC[C@H]1C(=O)N[C@@H](CS)C(=O)N[C@@H](CC(N)=O)C(=O)NCC(=O)N1CCC[C@H]1C(=O)O | 290 | > 125
CC(C)C[C@H](NC(=O)CN1CCCC[C@@H](NC(=O)[C@H](Cc2ccccc2)NC(=O)[C@H](Cc2cnc[nH]2)NC(=O)CNC(=O)[C@@H](NC(=O)[C@@H](NC(=O)[C@H](Cc2ccccc2)NC(=O)[C@@H](N)CCCN=C(N)N)C(C)C)[C@@H](C)O)C1=O)C(=O)N[C@@H](Cc1ccc(O)cc1)C(=O)N1CCC[C@H]1C(=O)N[C@@H](C)C(=O)O | 2.3 | 23
H-QRFSTGHFGGLYPSNGP-OH | 230 | > 125
CC(C)C[C@H](NC(=O)CNC(=O)CNC(=O)[C@@H](NC(=O)[C@H](Cc1cnc[nH]1)NC(=O)CNC(=O)[C@@H](NC(=O)[C@@H](NC(=O)[C@H](Cc1ccccc1)NC(=O)[C@H](CCCN=C(N)N)NC(=O)[C@@H](N)CCC(N)=O)C(C)(C)S)[C@@H](C)O)C(c1ccccc1)c1ccccc1)C(=O)N[C@@H](Cc1ccc(O)cc1)C(=O)N1CCC[C@H]1C(=O)N[C@@H](CS)C(=O)O | 230 | 32
CC(C)C[C@H](NC(=O)CNC(=O)CNC(=O)[C@H](Cc1ccccc1)NC(=O)[C@H](Cc1cnc[nH]1)NC(=O)CNC(=O)[C@@H](NC(=O)[C@H](CS)NC(=O)[C@H](Cc1ccccc1)NC(=O)[C@H](CCCNC(=N)N)NC(=O)[C@@H](N)CCC(N)=O)[C@@H](C)O)C(=O)N[C@@H](Cc1ccccc1)C(=O)N1CCC[C@H]1C(=O)N[C@@H](CS)C(=O)N[C@@H](CC(N)=O)C(=O)NCC(=O)N1CCC[C@H]1C(=O)O | 230 | > 125
CC(C)C[C@H](NC(=O)CNC(=O)CNC(=O)[C@H](Cc1ccccc1)NC(=O)[C@H](Cc1cnc[nH]1)NC(=O)[C@@H](C)NC(=O)[C@@H](NC(=O)[C@H](CS)NC(=O)[C@H](Cc1ccccc1)NC(=O)[C@H](CCCN=C(N)N)NC(=O)[C@@H](N)CCC(N)=O)[C@@H](C)O)C(=O)N[C@@H](Cc1ccc(O)cc1)C(=O)N1CCC[C@H]1C(=O)N[C@@H](CS)C(=O)N[C@@H](CC(N)=O)C(=O)NCC(=O)N1CCC[C@H]1C(=O)O | > 250 | > 125
CC(C)C[C@H](NC(=O)CNC(=O)CNC(=O)[C@H](Cc1ccccc1)NC(=O)[C@H](Cc1cnc[nH]1)NC(=O)CNC(=O)[C@@H](NC(=O)[C@H](CS)NC(=O)[C@H](Cc1ccccc1)NC(=O)[C@H](CCCNC(=N)N)NC(=O)[C@@H](N)CCC(N)=O)[C@@H](C)O)C(=O)N[C@@H](Cc1ccc(O)cc1)C(=O)N1CCC[C@H]1C(=O)N[C@@H](CS)C(=O)N[C@@H](CC(N)=O)C(=O)NCC(=O)N1CCC[C@H]1C(=O)O | 5.1 | 40
CC(C)C[C@H](NC(=O)CNC(=O)CNC(=O)[C@H](Cc1ccccc1)NC(=O)[C@H](Cc1cnc[nH]1)NC(=O)CNC(=O)[C@@H](NC(=O)[C@H](CS)NC(=O)[C@@H](N)Cc1ccccc1)[C@@H](C)O)C(=O)N[C@@H](Cc1ccc(O)cc1)C(=O)N1CCC[C@H]1C(=O)N[C@@H](CS)C(=O)N[C@@H](CC(N)=O)C(=O)NCC(=O)N1CCC[C@H]1C(=O)O | 11 | 67
